Experimental data: ChEMBL document CHEMBL1136006, “New PET imaging agent for the serotonin transporter: [(18)F]ACF (2-[(2-amino-4-chloro-5-fluorophenyl)thio]-N,N-dimethyl-benzenmethanamine)” (J Med Chem, 2002)

What was measured:
Rattus norvegicus [1] = assay: Effect of pretreatment with methylphenidate with a dose of 2 mg/kg (i.v.) on specific binding of [18F]ACF in rat brain cerebellum; dose/g; type: ADME, organism-based; set-up: dose 2 mg/kg, route intravenous; conditions: in vivo, iv
In short: (§1)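 Rats pretreated iv with drug (2 mg/kg) or saline 5 min before iv [18F]ACF (50 μCi). Sacrificed 1 h after tracer. Brain regions were dissected, weighed and counted, and % dose/g was calculated against a diluted initial dose. Drug-treated rats were compared with saline controls by ANOVA/Dunnett's test (p<0.05). Three rats per point, average ± SD.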

Rattus norvegicus [2] = species on record: Rattus norvegicus; assay: Ratio of regional brain distribution of [18F]ACF radiolabeled compound in rat hippocampus to that of cerebellum after 120 min; type: ADME, organism-based; conditions: in vivo, 2 h
In short: (§2)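 Rats (three per group) under ether anesthesia got 30 μCi tracer in 0.2 mL saline into the femoral vein and were killed by cardiac excision at the stated time. Cortex, striatum, hippocampus, cerebellum, hypothalamus and the rest of brain were dissected, weighed and gamma counted. %dose/g was taken against counts of a diluted initial dose. Regional ratios are each region's %dose/g over cerebellum's. Mean ± SD.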

Rattus norvegicus [3] = species on record: Rattus norvegicus; assay: Organ distribution of [18F]-ACF radiolabeled compound in rat muscle after 30 min; type: ADME, organism-based, Muscle tissue; conditions: in vivo, 0.5 h
In short: (§3)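 Under ether anesthesia, 30 μCi no-carrier-added tracer in 0.2 mL saline injected into the femoral vein. Rats killed by cardiac excision at the stated time. Organs were removed, weighed and counted; % dose/organ was calculated against counts of a 1% initial-dose standard. Three rats per time, average ± SD.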

Rattus norvegicus [4] = species on record: Rattus norvegicus; assay: Regional brain distribution of [18F]ACF radiolabeled compound in rat cortex after 60 min; type: ADME, organism-based; conditions: in vivo, 1 h; in short: as §2
Rattus norvegicus [5] = species on record: Rattus norvegicus; assay: Ratio of regional brain distribution of [18F]-ACF radiolabeled compound in rat cerebellum to that of cerebellum after 120 min; type: ADME, organism-based; conditions: in vivo, 2 h
In short: (§4)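 Rats, three per time point, given 30 μCi tracer in 0.2 mL saline into femoral vein under ether anesthesia; killed at 2, 30, 60, 120 or 240 min. Cortex, striatum, hippocampus, cerebellum, hypothalamus and rest of brain dissected, weighed, counted; % dose/g against diluted initial dose, then each region divided by cerebellum. Average of three rats ± SD.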

Rattus norvegicus [6] = species on record: Rattus norvegicus; assay: Organ distribution of [18F]-ACF radiolabeled compound in rat heart after 240 min; type: ADME, organism-based; conditions: in vivo, 4 h; in short: as §3
[7] = biological target: Sodium-dependent noradrenaline transporter (Homo sapiens, UniProt P23975); assay: In vitro binding affinity in LLC-PK1 cells by Norepinephrine transporter binding assay by using [125I]-IPT as a radioligand; type: cell-based
Sodium-dependent noradrenaline transporter, sequence (P23975 whole entry, looked up): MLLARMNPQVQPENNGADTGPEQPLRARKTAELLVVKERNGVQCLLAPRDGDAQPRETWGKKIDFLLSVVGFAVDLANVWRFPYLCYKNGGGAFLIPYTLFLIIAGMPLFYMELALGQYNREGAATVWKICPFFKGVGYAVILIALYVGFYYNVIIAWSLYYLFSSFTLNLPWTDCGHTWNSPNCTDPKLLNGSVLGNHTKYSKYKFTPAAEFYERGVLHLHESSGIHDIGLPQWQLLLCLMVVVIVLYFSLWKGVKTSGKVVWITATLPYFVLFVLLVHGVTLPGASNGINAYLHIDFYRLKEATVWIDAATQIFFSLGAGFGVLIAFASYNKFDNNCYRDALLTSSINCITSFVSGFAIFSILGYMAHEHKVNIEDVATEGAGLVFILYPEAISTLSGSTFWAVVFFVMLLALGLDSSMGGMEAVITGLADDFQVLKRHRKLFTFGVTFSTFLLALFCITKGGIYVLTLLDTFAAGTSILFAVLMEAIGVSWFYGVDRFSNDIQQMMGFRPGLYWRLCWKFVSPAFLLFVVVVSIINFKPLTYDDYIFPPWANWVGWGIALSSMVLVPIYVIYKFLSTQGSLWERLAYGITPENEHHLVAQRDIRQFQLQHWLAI
In short: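 LLC-PK1 cell membrane homogenates overexpressing DAT or NET. Incubated with 0.4 nM [125I]IPT and 8–10 competitor concentrations (10^-10 to 10^-5 M) in 50 mM Tris-HCl pH 7.4, 120 mM NaCl, 0.1% BSA for 1 h at room temperature. Nonspecific binding defined with 10 μM CFT. Filtered, gamma-counted, nonlinear regression. Mean ± SEM of three determinations in duplicate.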

Rattus norvegicus [8] = species on record: Rattus norvegicus; assay: Organ distribution of [18F]ACF radiolabeled compound in rat heart after 60 min; type: ADME, organism-based; conditions: in vivo, 1 h
In short: (§5)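 Rats, three per time point, under ether anesthesia; 30 μCi tracer in 0.2 mL saline injected into femoral vein. Sacrificed by cardiac excision under ether at 2, 30, 60, 120 or 240 min. Organs removed, weighed and counted; % dose/organ calculated against counts of 1% of initial dose counted at the same time. Average of three rats ± SD.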

Rattus norvegicus [9] = species on record: Rattus norvegicus; assay: Organ distribution of [18F]ACF radiolabeled compound in rat brain after 2 min; type: ADME, organism-based; conditions: in vivo; in short: as §5
Rattus norvegicus [10] = species on record: Rattus norvegicus; assay: Ratio of regional brain distribution of [18F]-ACF radiolabeled compound in rat cortex to that of cerebellum after 120 min; type: ADME, organism-based; conditions: in vivo, 2 h; in short: as §4
Rattus norvegicus [11] = assay: Ratio of effect of pretreatment with (+)-McN5652 with a dose of 2 mg/kg (i.v.) on specific binding of [18F]ACF in rat brain hypothalamus to that of cerebellum; type: ADME, organism-based; set-up: dose 2 mg/kg, route intravenous; conditions: in vivo, iv
In short: (§6)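 Rats (three per point) pretreated iv with competing drug at 2 mg/kg or saline (control) 5 min before iv [18F]ACF (50 μCi). At 1 h post tracer, brain regions (cortex, striatum, hippocampus, cerebellum, hypothalamus, remainder) dissected, weighed, counted as % dose/g and expressed as ratio to cerebellum. Average ± SD; ANOVA with Dunnett's test vs saline controls, p < 0.05.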

Rattus norvegicus [12] = assay: Effect of pretreatment with (+)-McN5652 with a dose of 2 mg/kg (i.v.) on specific binding of [18F]ACF in rat brain striatum; type: ADME, organism-based; set-up: dose 2 mg/kg, route intravenous; conditions: in vivo, iv; in short: as §1
Rattus norvegicus [13] = species on record: Rattus norvegicus; assay: Organ distribution of [18F]ACF radiolabeled compound in rat lung after 120 min; type: ADME, organism-based; conditions: in vivo, 2 h; in short: as §5
Rattus norvegicus [14] = species on record: Rattus norvegicus; assay: Organ distribution of [18F]ACF radiolabeled compound in rat blood after 120 min; type: ADME, organism-based; conditions: in vivo, 2 h; in short: as §5
Rattus norvegicus [15] = assay: Effect of pretreatment with nisoxatine with a dose of 2 mg/kg (i.v.) on specific binding of [18F]ACF in rat brain striatum; type: ADME, organism-based; set-up: dose 2 mg/kg, route intravenous; conditions: in vivo, iv; in short: as §1
Rattus norvegicus [16] = species on record: Rattus norvegicus; assay: Ratio of regional brain distribution of [18F]ACF radiolabeled compound in rat striatum to that of cerebellum after 2 min; type: ADME, organism-based; conditions: in vivo; in short: as §2
Rattus norvegicus [17] = species on record: Rattus norvegicus; assay: Ratio of regional brain distribution of [18F]-ACF radiolabeled compound in rat remainder to that of cerebellum after 240 min; type: ADME, organism-based; conditions: in vivo, 4 h; in short: as §2
Rattus norvegicus [18] = species on record: Rattus norvegicus; assay: Regional brain distribution of [18F]-ACF radiolabeled compound in rat cortex after 2 min; type: ADME, organism-based; conditions: in vivo; in short: as §2
Rattus norvegicus [19] = species on record: Rattus norvegicus; assay: Regional brain distribution of [18F]-ACF radiolabeled compound in rat remainder (rest of brain) after 240 min; type: ADME, organism-based; conditions: in vivo, 4 h; in short: as §2
Rattus norvegicus [20] = species on record: Rattus norvegicus; assay: Organ distribution of [18F]-ACF radiolabeled compound in rat brain after 30 min; type: ADME, organism-based; conditions: in vivo, 0.5 h; in short: as §3
Rattus norvegicus [21] = assay: Ratio of effect of pretreatment with methylphenidate with a dose of 2 mg/kg (i.v.) on specific binding of [18F]ACF in rat brain hippocampus to that of cerebellum; type: ADME, organism-based; set-up: dose 2 mg/kg, route intravenous; conditions: in vivo, iv; in short: as §6
Rattus norvegicus [22] = species on record: Rattus norvegicus; assay: Regional brain distribution of [18F]ACF radiolabeled compound in rat hypothalamus after 60 min; type: ADME, organism-based; conditions: in vivo, 1 h; in short: as §2
Rattus norvegicus [23] = species on record: Rattus norvegicus; assay: Regional brain distribution of [18F]ACF radiolabeled compound in rat hippocampus after 240 min; type: ADME, organism-based; conditions: in vivo, 4 h; in short: as §2
Rattus norvegicus [24] = assay: Ratio of effect of pretreatment with (+)-McN5652 with a dose of 2 mg/kg (i.v.) on specific binding of [18F]-ACF in rat brain hippocampus to that of cerebellum; type: ADME, organism-based; set-up: dose 2 mg/kg, route intravenous; conditions: in vivo, iv; in short: as §6
Rattus norvegicus [25] = species on record: Rattus norvegicus; assay: Ratio of regional brain distribution of [18F]-ACF radiolabeled compound in rat hypothalamus to that of cerebellum after 30 min; type: ADME, organism-based; conditions: in vivo, 0.5 h; in short: as §2
Rattus norvegicus [26] = species on record: Rattus norvegicus; assay: Ratio of regional brain distribution of [18F]-ACF radiolabeled compound in rat striatum to that of cerebellum after 240 min; type: ADME, organism-based; conditions: in vivo, 4 h; in short: as §2
Rattus norvegicus [27] = species on record: Rattus norvegicus; assay: Regional brain distribution of [18F]ACF radiolabeled compound in rat cerebellum after 120 min; type: ADME, organism-based; conditions: in vivo, 2 h; in short: as §2
Rattus norvegicus [28] = species on record: Rattus norvegicus; assay: Ratio of regional brain distribution of [18F]ACF radiolabeled compound in rat hypothalamus to that of cerebellum after 240 min; type: ADME, organism-based; conditions: in vivo, 4 h; in short: as §2
Rattus norvegicus [29] = species on record: Rattus norvegicus; assay: Ratio of regional brain distribution of [18F]-ACF radiolabeled compound in rat hypothalamus to that of cerebellum after 2 min; type: ADME, organism-based; conditions: in vivo; in short: as §2
Rattus norvegicus [30] = assay: Ratio of effect of pretreatment with (+)-McN5652 with a dose of 2 mg/kg (i.v.) on specific binding of [18F]ACF in rat brain cortex to that of cerebellum; type: ADME, organism-based; set-up: dose 2 mg/kg, route intravenous; conditions: in vivo, iv; in short: as §6
Rattus norvegicus [31] = assay: Ratio of effect of pretreatment with (+)-McN5652 with a dose of 2 mg/kg (i.v.) on specific binding of [18F]ACF in rat brain remainder to that of cerebellum; type: ADME, organism-based; set-up: dose 2 mg/kg, route intravenous; conditions: in vivo, iv; in short: as §6

For `CN(C)Cc1ccccc1Sc1cc(F)c(Cl)cc1N`, the Dose/g (Rattus norvegicus [1]) was 0.17%, the Ratio (Rattus norvegicus [2]) was 2.67 and the Dose/g (Rattus norvegicus [3]) was 10.7 % dose/organ. For the same molecule, the Dose/g (Rattus norvegicus [4]) was 0.33%, the Ratio (Rattus norvegicus [5]) was 1 and the Dose/g (Rattus norvegicus [6]) was 0.04 % dose/organ. The Ki [7] was 650 nM, the Dose/g (Rattus norvegicus [8]) was 0.11 % dose/organ and the Dose/g (Rattus norvegicus [9]) was 3.27 % dose/organ. For the same molecule, the Ratio (Rattus norvegicus [10]) was 1.77, the Ratio (Rattus norvegicus [11]) was 1.36 and the Dose/g (Rattus norvegicus [12]) was 0.25%. For the same molecule, the Dose/g (Rattus norvegicus [13]) was 0.32 % dose/organ, the Dose/g (Rattus norvegicus [14]) was 3.2 % dose/organ and the Dose/g (Rattus norvegicus [15]) was 0.47%. For the same molecule, the Ratio (Rattus norvegicus [16]) was 1.41, the Ratio (Rattus norvegicus [17]) was 1.58 and the Dose/g (Rattus norvegicus [18]) was 2.31%. The Dose/g (Rattus norvegicus [19]) was 0.03%, the Dose/g (Rattus norvegicus [20]) was 1.28 % dose/organ and the Ratio (Rattus norvegicus [21]) was 2.5. It also gave a Dose/g (Rattus norvegicus [22]) of 0.54%, a Dose/g (Rattus norvegicus [23]) of 0.04% and a Ratio (Rattus norvegicus [24]) of 1.93. The Ratio (Rattus norvegicus [25]) was 2.29, the Ratio (Rattus norvegicus [26]) was 2.35 and the Dose/g (Rattus norvegicus [27]) was 0.05%. It also gave a Ratio (Rattus norvegicus [28]) of 2.37, a Ratio (Rattus norvegicus [29]) of 1.37 and a Ratio (Rattus norvegicus [30]) of 1.43. For the same molecule, the Ratio (Rattus norvegicus [31]) was 1.37.
